# Assay results from PMC4703501 (Leukemia, 2015).
# “Also recorded” adds a separate entry of the source.
# Key:
# [1] = plasma level pharmacokinetics; assay type: in vivo, CD-1 mice; conditions: for area under the curve (AUC) as molar concentration / area under the curve (AUC): plasma
# How it was run: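 Female CD-1 mice (10–12 weeks) received 50mg/kg test compound dissolved in water, ip or by oral gavage. Sampling was at 10, 30 min and 1, 2, 4, 8 h, n=2 per time point, with heart-puncture blood into heparin/EDTA tubes. Plasma was analysed by LC/MS, and AUC was calculated by the trapezoidal rule.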
# MDA-MB-157 = experiment: GI50 growth inhibition assay; assay type: cell-based; conditions: Homo sapiens, MDA-MB-157, 96 h
# How it was run: (§1)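 Cell lines were grown in DMEM or RPMI with 10% FBS and pen-strep at 37°C, 5% CO₂, and were mycoplasma-negative. Cells were seeded at 2.5×10³ per 0.1 ml per well, and test compound was added 24 hrs later at the indicated concentrations. Viable cells were measured by resazurin (Cell Titer Blue) read-out 96 hrs post-treatment in duplicate wells.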
# [2] = tested on: primary patient-derived MCL cells (MEM1, MEM2); experiment: Rb and AKT pathway western blot in primary MCL; assay type: cell-based, human; conditions: both primary MCL samples, 18 hrs
# How it was run: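 Red cells were removed from primary MCL samples with ammonium chloride. Cells were then treated with increasing concentrations of test compound for 18 hrs and lysed in RIPA buffer (25mM Tris-HCl pH 7.5, 150mM NaCl, 1% NP40, 1% SDS, phosphatase inhibitors). […], nitrocellulose transfer and infrared imaging.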
# SNU-5 = experiment: GI50 growth inhibition assay; assay type: cell-based; conditions: Homo sapiens, SNU-5, 96 h
# How it was run: as §1
# Z138C cells = experiment: cell cycle distribution, propidium iodide flow cytometry; assay type: cell-based, human; conditions: 24 hours; for accumulation of cells in the sub-G1 phase: for ON123300 at higher concentrations
# How it was run: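 Z138C cells were treated with DMSO or increasing concentrations of test compound for 24 hours. They were then ethanol-fixed, PBS-washed and stained with RNase plus propidium iodide at 37°C for 20 min. DNA content was measured by flow cytometry to assign cell-cycle phases.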
# MDA-MB-231 = experiment: GI50 growth inhibition assay; assay type: cell-based; conditions: Homo sapiens, MDA-MB-231, 96 h
# How it was run: as §1
# [3] = tested on: Granta 519 and Z138 cell lines; experiment: MAP kinase pathway; assay type: cell-based, human; conditions: 24 hrs
# Z138C xenograft = experiment: Z138C tumor xenograft assay; assay type: in vivo, nu/nu mice
# DLD-1 = experiment: GI50 growth inhibition assay; assay type: cell-based; conditions: Homo sapiens, DLD-1, 96 h
# How it was run: as §1
# SNU-398 = experiment: GI50 growth inhibition assay; assay type: cell-based; conditions: Homo sapiens, SNU-398, 96 h
# How it was run: as §1
# MIA-PaCa-2 = experiment: GI50 growth inhibition assay; assay type: cell-based; conditions: Homo sapiens, MIA PaCa-2, 96 h
# How it was run: (§2)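 Cells from ATCC were grown in DMEM or RPMI with 10% FBS and penicillin-streptomycin at 37°C, humidified, 5% CO₂, and tested mycoplasma-negative. They were seeded at 2.5×10³ cells per 0.1 ml per well. Test compound was added 24 hrs after plating at a range of concentrations. Viable cells were measured by Cell Titer Blue from duplicate wells 96 hrs after treatment.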
# [4] = tested on: exponentially growing Z138 cells; experiment: p65; assay type: cell-based, human; conditions: 24 hrs
# How it was run: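 Exponentially growing Z138 cells were exposed to test compound. Whole-cell extracts were probed by western blot for p65 (NF-kB) phosphorylation.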
# BT-474 = experiment: GI50 growth inhibition assay; assay type: cell-based; conditions: Homo sapiens, BT-474, 96 h
# How it was run: as §2
# HeLa cells = experiment: TNF-α induced p65 NF-kB phosphorylation western blot; assay type: cell-based, human; conditions: 5ng/ml TNF-α for 5 min after treatment
# How it was run: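 Positive-control system: HeLa cells were pretreated with test compound, then stimulated with 5ng/ml TNF-α for 5 min. Phospho-p65 NF-kB was assessed by western blot of whole-cell extracts.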
# [5] = maximum tolerated dose study; assay type: in vivo, CD-1 mice
# How it was run: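 Female CD-1 mice (10–12 weeks), n=3 per group, were used. One arm received a single ip dose of 100 or 200 mg/kg, with toxicity signs and body weight followed for 7 days. The other arm received 200mg/kg ip for 5 consecutive days, followed for 10 days.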
# COLO-205 = experiment: GI50 growth inhibition assay; assay type: cell-based; conditions: Homo sapiens, COLO 205, 96 h
# How it was run: as §1
# [6] = previous studies; cited from earlier work
# GRANTA-519 = experiment: GI50 growth inhibition assay; assay type: cell-based; conditions: Homo sapiens, Granta-519, 96 h
# How it was run: as §1
# HCT-15 = experiment: GI50 growth inhibition assay; assay type: cell-based; conditions: Homo sapiens, HCT-15, 96 h
# How it was run: as §1
# MCL cell lines = experiment: GI50 assays, MCL cell lines versus other tumor types; assay type: cell-based, human; conditions: over a 96 hr period
# How it was run: as §1
# SW480 = experiment: GI50 growth inhibition assay; assay type: cell-based; conditions: Homo sapiens, SW480, 96 h
# How it was run: as §1
# [7] = tested on: Granta 519 and Z138C cells; experiment: PI3K/AKT/mTOR pathway western blot; assay type: cell-based, human; conditions: 24 hours
# How it was run: (§3)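 Granta 519 and Z138C cells (RPMI or DMEM, 10% FBS, pen-strep, 37°C, 5% CO₂) received vehicle or increasing concentrations of test compound for 24 hours. Whole-cell extracts were made in NP-40 lysis buffer (Tris pH 7.4, NaF, Na₃VO₄), run on SDS-PAGE and blotted to nitrocellulose. Detection used infrared imaging, GAPDH was the loading control, and 4 independent experiments were done.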
# [8] = tested on: Granta 519 and Z138C cells; experiment: CDK4/CYCLIN D/Rb pathway western blot; assay type: cell-based, human; conditions: 24 hours; for phosphorylation of pRb and p130: increasing concentrations
# How it was run: as §3
# [9] = tested on: Granta 519 and Z138C cells; experiment: apoptosis markers; assay type: cell-based, human; conditions: for PARP cleavage at lower concentrations: 72–96 hrs incubation, data not shown
# How it was run: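 Granta 519 and Z138C cells were treated with test compound, then lysed in NP-40 buffer. Western blots on nitrocellulose assessed full-length caspases 3, 7 and 9 and PARP cleavage as apoptosis markers.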
# [10] = tested on: primary patient-derived MCL cells (MEM1 ibrutinib-sensitive, MEM2 ibrutinib-resistant); experiment: Annexin V staining of primary patient-derived MCL; assay type: cell-based, human; conditions: 5µM ON123300; 24 hrs (legend: 18 hrs)
# How it was run: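 Patient MCL specimens (lymph node or peripheral blood) made into single-cell suspensions and cryopreserved in 90% FBS/10% DMSO in liquid nitrogen. Cells exposed to the indicated concentrations of test compound for 18 hrs. Apoptosis read as FITC-Annexin V staining by flow cytometry.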
# CDK1 = CDK1 (Homo sapiens, UniProt P06493); experiment: in vitro kinase assay; assay type: biochemical; conditions: data not shown
# Sequence of CDK1 (P06493 whole entry): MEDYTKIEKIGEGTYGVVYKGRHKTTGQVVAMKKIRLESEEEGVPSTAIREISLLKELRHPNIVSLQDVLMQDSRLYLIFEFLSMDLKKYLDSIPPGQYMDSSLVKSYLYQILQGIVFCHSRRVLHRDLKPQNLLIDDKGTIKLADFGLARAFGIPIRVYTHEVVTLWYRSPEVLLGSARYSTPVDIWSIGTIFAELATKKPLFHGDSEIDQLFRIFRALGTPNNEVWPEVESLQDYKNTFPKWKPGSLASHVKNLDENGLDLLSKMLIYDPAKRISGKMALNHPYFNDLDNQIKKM
# Sequence of CDK1 (P14635 whole entry, further chain): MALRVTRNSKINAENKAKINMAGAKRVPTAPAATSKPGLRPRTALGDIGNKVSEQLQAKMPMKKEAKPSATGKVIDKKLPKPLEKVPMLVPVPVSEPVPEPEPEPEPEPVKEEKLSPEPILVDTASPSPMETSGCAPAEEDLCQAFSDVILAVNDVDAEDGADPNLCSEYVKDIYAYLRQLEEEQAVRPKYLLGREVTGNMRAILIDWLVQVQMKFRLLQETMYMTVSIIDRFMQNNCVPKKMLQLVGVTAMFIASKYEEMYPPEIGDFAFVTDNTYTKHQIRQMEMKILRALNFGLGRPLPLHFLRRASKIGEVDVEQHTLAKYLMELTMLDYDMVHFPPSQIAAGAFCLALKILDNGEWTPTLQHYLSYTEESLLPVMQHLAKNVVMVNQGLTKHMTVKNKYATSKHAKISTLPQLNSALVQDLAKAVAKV
# CDK5 = CDK5 (Homo sapiens, UniProt Q00535); experiment: in vitro kinase assay; assay type: biochemical; conditions: data not shown
# Sequence of CDK5 (Q00535 whole entry): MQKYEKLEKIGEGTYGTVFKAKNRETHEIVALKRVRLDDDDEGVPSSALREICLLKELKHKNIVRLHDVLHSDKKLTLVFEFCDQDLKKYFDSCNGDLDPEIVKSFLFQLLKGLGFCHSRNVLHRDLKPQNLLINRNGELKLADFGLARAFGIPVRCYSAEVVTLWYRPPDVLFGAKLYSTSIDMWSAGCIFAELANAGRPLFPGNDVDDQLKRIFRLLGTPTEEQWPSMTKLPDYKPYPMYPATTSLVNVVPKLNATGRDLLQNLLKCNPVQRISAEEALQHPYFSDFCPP
# Sequence of CDK5 (Q15078 99-307 partner limits assumed): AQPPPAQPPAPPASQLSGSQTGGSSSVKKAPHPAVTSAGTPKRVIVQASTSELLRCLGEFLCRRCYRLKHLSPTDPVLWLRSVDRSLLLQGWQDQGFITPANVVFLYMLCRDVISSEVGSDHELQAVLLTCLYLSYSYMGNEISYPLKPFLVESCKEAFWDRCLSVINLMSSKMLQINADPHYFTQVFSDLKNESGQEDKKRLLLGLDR
# Z138C = experiment: GI50 growth inhibition assay; assay type: cell-based; conditions: Homo sapiens, 96 h
# How it was run: as §2
# CDK2 = CDK2 (Homo sapiens, UniProt P24941); experiment: in vitro kinase assay; assay type: biochemical; conditions: data not shown
# CDK8 = CDK8 (Homo sapiens, UniProt P49336); experiment: in vitro kinase assay; assay type: biochemical; conditions: data not shown
# Sequence of CDK8 (P49336 whole entry): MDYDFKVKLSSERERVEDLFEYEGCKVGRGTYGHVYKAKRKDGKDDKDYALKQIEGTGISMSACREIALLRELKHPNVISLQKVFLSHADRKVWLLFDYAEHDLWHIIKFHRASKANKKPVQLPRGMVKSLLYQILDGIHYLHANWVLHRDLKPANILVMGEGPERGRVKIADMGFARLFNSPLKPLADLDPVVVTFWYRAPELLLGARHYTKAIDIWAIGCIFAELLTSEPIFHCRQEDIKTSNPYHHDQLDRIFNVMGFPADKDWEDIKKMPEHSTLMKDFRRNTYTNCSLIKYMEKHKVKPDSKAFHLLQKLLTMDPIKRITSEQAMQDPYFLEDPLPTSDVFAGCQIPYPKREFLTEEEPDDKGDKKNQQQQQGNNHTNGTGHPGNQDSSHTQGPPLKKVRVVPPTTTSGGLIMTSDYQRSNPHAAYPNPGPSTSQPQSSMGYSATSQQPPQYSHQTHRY
# Sequence of CDK8 (P24863 whole entry partner): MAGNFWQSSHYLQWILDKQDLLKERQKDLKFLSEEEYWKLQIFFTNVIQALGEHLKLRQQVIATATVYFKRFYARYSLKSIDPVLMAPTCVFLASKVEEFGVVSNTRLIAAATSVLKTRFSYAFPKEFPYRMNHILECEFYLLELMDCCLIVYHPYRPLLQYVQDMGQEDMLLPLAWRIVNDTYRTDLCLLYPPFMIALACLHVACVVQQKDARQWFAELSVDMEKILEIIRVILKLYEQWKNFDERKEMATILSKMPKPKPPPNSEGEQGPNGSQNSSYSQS
# BT-20 = experiment: GI50 growth inhibition assay; assay type: cell-based; conditions: Homo sapiens, BT-20, 96 h
# How it was run: as §1
# mantle cell lymphoma [11] = conditions: refractory or relapsed MCL patients; cited from earlier work
# mantle cell lymphoma [12] = conditions: Phase I trial, patients with refractory disease; cited from earlier work
# ARK5 = ARK5 (Homo sapiens, UniProt O60285); experiment: in vitro kinase assay, recombinant protein; assay type: biochemical
# Sequence of ARK5 (O60285 whole entry): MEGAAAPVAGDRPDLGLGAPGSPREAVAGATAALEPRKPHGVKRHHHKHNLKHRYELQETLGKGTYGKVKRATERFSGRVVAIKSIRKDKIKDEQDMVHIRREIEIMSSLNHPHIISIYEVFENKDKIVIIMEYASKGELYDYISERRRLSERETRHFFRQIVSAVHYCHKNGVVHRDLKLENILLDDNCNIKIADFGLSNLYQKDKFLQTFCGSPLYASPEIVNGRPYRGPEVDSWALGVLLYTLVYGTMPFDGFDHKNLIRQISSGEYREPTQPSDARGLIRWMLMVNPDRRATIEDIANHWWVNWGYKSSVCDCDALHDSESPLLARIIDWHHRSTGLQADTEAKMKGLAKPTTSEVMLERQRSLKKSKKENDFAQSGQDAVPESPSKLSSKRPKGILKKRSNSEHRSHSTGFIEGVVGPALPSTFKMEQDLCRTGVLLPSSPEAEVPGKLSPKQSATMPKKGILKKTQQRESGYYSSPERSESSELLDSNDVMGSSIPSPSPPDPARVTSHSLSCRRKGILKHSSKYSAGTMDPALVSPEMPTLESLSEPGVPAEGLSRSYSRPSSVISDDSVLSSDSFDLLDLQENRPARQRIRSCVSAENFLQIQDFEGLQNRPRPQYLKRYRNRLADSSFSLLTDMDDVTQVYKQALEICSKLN
# How it was run: (§4)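 Recombinant kinases were incubated with the indicated concentrations of test compound in in vitro kinase assays. Activity values were plotted against log drug concentration. IC50 came from sigmoidal non-linear regression with variable slope.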
# PI3K-δ = PI3K-δ (Homo sapiens, UniProt O00329); experiment: in vitro kinase assay, recombinant protein; assay type: biochemical
# Sequence of PI3K-δ (O00329 whole entry): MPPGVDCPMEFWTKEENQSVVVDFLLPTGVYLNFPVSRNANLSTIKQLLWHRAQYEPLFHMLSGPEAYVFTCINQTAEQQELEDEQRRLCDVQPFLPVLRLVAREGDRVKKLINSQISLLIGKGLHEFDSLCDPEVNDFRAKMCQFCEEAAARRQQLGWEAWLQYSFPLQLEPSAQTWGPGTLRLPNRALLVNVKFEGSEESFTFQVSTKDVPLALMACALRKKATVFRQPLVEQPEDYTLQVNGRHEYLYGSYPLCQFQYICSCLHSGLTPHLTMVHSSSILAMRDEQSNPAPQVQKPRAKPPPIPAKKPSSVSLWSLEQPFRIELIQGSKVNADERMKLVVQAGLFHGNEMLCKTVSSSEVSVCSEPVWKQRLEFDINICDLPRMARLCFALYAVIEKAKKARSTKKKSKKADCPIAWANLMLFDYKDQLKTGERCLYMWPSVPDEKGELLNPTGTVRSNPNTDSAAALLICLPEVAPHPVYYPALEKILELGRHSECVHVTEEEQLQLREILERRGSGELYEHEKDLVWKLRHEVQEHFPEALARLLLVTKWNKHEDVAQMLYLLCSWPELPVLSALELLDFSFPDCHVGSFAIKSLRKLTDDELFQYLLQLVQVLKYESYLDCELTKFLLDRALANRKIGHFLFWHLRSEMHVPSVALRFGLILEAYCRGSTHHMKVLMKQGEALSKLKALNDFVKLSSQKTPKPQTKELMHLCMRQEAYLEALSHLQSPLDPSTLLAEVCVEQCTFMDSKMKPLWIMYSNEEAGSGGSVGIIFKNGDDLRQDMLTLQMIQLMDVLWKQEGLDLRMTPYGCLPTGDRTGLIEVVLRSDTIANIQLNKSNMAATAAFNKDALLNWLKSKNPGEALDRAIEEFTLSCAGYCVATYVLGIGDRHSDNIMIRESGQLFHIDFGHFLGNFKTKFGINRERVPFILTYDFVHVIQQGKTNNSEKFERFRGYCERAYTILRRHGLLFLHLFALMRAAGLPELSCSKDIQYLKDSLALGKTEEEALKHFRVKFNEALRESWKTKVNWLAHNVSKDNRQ
# Sequence of PI3K-δ (P27986 whole entry partner): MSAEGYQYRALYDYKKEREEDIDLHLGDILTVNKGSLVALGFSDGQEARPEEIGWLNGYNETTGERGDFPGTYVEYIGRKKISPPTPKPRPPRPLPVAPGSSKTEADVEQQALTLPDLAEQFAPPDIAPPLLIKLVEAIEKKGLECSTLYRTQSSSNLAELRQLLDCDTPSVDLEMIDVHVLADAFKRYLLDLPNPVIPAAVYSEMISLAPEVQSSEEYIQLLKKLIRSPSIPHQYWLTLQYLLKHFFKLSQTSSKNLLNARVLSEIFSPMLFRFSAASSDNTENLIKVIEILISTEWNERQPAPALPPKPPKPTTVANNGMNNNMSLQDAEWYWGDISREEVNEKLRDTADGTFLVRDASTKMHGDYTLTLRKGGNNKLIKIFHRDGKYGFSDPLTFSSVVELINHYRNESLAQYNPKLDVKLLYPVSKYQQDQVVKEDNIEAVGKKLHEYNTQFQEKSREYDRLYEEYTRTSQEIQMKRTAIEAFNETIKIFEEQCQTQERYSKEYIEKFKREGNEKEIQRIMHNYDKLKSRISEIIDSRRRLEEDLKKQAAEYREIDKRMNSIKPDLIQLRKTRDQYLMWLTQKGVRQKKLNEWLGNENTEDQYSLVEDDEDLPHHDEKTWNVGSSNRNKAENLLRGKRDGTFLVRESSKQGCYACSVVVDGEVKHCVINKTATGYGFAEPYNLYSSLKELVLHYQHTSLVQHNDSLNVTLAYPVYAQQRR
# How it was run: as §4
compound,measurement,setting,value
"CN1CCN(c2ccc(Nc3ncc4cc(C#N)c(=O)n(C5CCCC5)c4n3)cc2)CC1 [ON123300, 8-cyclopentyl-2-[4-(4-methyl-piperazin-1-yl)-phenylamino]-7-oxo-7,8-dihydro-pyrid o[2,3-d]pyrimidine-6-carbonitrile]",oral bioavailability,[1]; mice,orally bio-available
same,area under the curve (AUC) as molar concentration,[1]; 50mg/kg ip,16.71 µM/ml/hr
same,area under the curve (AUC),[1]; 50mg/kg ip injection,7.18 µg/mL/h
same,area under the curve (AUC),[1]; 50mg/kg oral gavage (po),2.78 µg/mL/h
same,area under the curve (AUC) as molar concentration,[1]; 50mg/kg po,6.47 µM/ml/hr
same,GI50,MDA-MB-157,250 nM
same,levels of Rb and AKT phosphorylation,[2],reductions in the levels of Rb and AKT phosphorylation
same,phosphorylation of S6RB,[2],inhibited
same,GI50,SNU-5,200 nM
same,concentrations at which cells accumulated in the G1 phase,Z138C cells,0.1 to 1.0 µM
same,accumulation of cells in the sub-G1 phase,Z138C cells,eventually accumulated in the sub-G1 phase
same,GI50,MDA-MB-231,200 nM
same,phosphorylation status of MEK or ERK kinases,[3],neither ON123300 nor PD0332991 has any effect
same,total body weights,Z138C xenograft; 100mg/kg daily treatment,did not cause a significant reduction
same,tumor growth,"Z138C xenograft; 100mg/kg daily, ip, 2-week period, p<0.05",significantly inhibited; also recorded: markedly inhibited tumor growth
same,GI50,DLD-1,100 nM
same,GI50,SNU-398,300 nM
same,GI50,MIA-PaCa-2,250 nM
same,phosphorylation status of p65 (NF-kB),[4],no change
same,GI50,BT-474,250 nM
same,phosphorylation status of p65,HeLa cells,little or no effect
same,survival rate,"[5]; 200mg/kg ip for 5 consecutive days, at least 10 days post-administration",100%
same,signs of toxicity,"[5]; 200mg/kg ip for 5 consecutive days, data not shown",did not exhibit any signs of toxicity
same,toxicity,"[5]; mice, administered orally or intraperitoneally",minimally toxic
same,survival rate,"[5]; single ip dose 100 or 200 mg/kg, 7 days",100%
same,signs of toxicity and body weights,"[5]; single ip dose 100 or 200 mg/kg, monitored 7 days",No signs of toxicity or weight loss
same,GI50,COLO-205,200 nM
same,blood-brain barrier crossing,[6],readily crosses the blood-brain barrier
same,GI50,GRANTA-519,35 nM
same,GI50,HCT-15,400 nM
same,concentrations inducing growth arrest and cell death,MCL cell lines,25 to 50 nM
same,GI50,SW480,100 nM
same,AKT Ser473 phosphorylation,[7],inhibition of AKT Ser473 phosphorylation
same,FOXO1 phosphorylation,[7],inhibition of FOXO1 phosphorylation
same,mTOR phosphorylation at Ser2481,[7],inhibition of mTOR phosphorylation at Ser2481
same,phosphorylation of 4EBP1 and S6RB,[7],inhibited
same,levels of CDK4 and CDK2,[8],unaffected
same,p21 levels,[8],loss of p21 levels
same,levels of CYCLIN D1,[8]; as a function of concentration,declined
same,phosphorylation of pRb and p130,[8],inhibited the phosphorylation of pRb and p130
same,PARP cleavage at lower concentrations,[9],readily resulted in PARP cleavage
same,concentration at which PARP cleavage is seen,[9]; 24 hrs,greater than or equal to 2.5 µM
same,"levels of full-length caspases 3, 7 and 9",[9]; 24 hrs,"decreases in the levels of full-length forms of caspases 3, 7 and 9"
same,cells stained Annexin V+,[10],~100%
same,inhibitory activity against CDK1,CDK1,little inhibitory activity
same,inhibitory activity against CDK5,CDK5,little inhibitory activity
same,GI50,Z138C,25 nM
same,inhibitory activity against CDK2,CDK2,little inhibitory activity
same,inhibitory activity against CDK8,CDK8,little inhibitory activity
same,GI50,BT-20,100 nM
Nc1ccc2ncnc(NCCc3ccc(Oc4ccccc4)cc3)c2c1 [QNZ],phosphorylation status of p65,HeLa cells,strong inhibition
C=CC(=O)N1CCC[C@@H](n2nc(-c3ccc(Oc4ccccc4)cc3)c3c(N)ncnc32)C1 [Ibrutinib],patients with complete remission,mantle cell lymphoma [11],approximately 21%
CC[C@H](Nc1ncnc2[nH]cnc12)c1nc2cccc(F)c2c(=O)n1-c1ccccc1 [idelalisib],efficacy as a single agent,mantle cell lymphoma [12],modestly effective
N#CC(=C(/N)Sc1ccccc1N)/C(C#N)=C(/N)Sc1ccccc1N [U0126],phosphorylation status of MEK or ERK kinases,[3],potently inhibited
"CC(=O)c1c(C)c2cnc(Nc3ccc(N4CCNCC4)cn3)nc2n(C2CCCC2)c1=O [PD0332991, reference compound]",accumulation of cells in the sub-G1 phase,Z138C cells,little or no accumulation of cells in the sub-G1 phase
same,accumulation of cells in the G1 phase,Z138C cells; increasing concentrations,rapid accumulation of the cells in the G1 phase
same,phosphorylation status of MEK or ERK kinases,[3],neither ON123300 nor PD0332991 has any effect
same,IC50,ARK5,> 5000 nM
same,phosphorylation status of p65 (NF-kB),[4],no change
same,IC50,PI3K-δ,> 10000 nM
same,inhibitory activity against PI3K-δ,PI3K-δ; in vitro kinase assay,failed to show any inhibitory activity
same,phosphorylation status of p65,HeLa cells,little or no effect
same,"phosphorylation status of AKT, mTOR, 4EBP1 and S6 ribosomal protein (S6RB)",[7],no discernable change
same,levels of CDK4 and CDK2,[8],unaffected
same,p21 levels,[8],not readily seen
same,phosphorylation of pRb and p130,[8],inhibited the phosphorylation of pRb and p130
same,PARP cleavage at lower concentrations,[9],did not show any PARP cleavage
same,"evidence of apoptosis (PARP cleavage, caspases)","[9]; 24 hrs, increasing concentrations",no evidence of apoptosis
